The test system of assay [1] is Plasmodium falciparum. Put plainly: Antiplasmodial activity against chloroquine-resistant Plasmodium falciparum K1 infected in human O+erythrocytes after 72 hrs by lactate dehydrogenase assay. The conditions noted are these: K1, 72 h. The class given is functional, cell-based.
The next assay deals with MRC5. Nature of the assay: Cytotoxicity against human MRC5 cells assessed as decrease in cell proliferation/viability after 7 days by MTT assay. The class given is cell-based. The conditions noted are these: MRC5, 168 h. Put shortly: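 Human fetal lung fibroblast MRC-5 cells; tested up to a highest concentration of 64.0 μM. Result is the mean and standard deviation of three experiments.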
(In general: Formazan colour is commonly taken as a measure of viable cells.)

Assay [2] concerns Plasmodium falciparum. Put plainly: Antiplasmodial activity against multidrug-resistant Plasmodium falciparum K1 assessed as reduction in parasite growth by [3H]-hypoxanthine incorporation assay. The class given is functional.

One may read the IC50 as the concentration that gives 50% inhibition. As for `CCC(C)[C@@H]1NC(=O)[C@@H]2[C@H](CCN2C(=O)[C@H](Cc2c[nH]c3ccccc23)N(C)C)Oc2ccc(OC)c(c2)/C=C\NC1=O` (stereo partly specified), the values for the IC50 in the assay on Plasmodium falciparum [1] and in the assay with MRC5 were 3.2 µM and 30.6 µM, respectively.
In the same order, the values of `O=C1N/C=C\c2ccc(cc2)O[C@@H](c2ccccc2)[C@H](NC(=O)[C@@H]2CCCN2C(=O)/C=C/c2ccccc2)C(=O)N[C@H]1C(O)c1ccccc1` (stereo partly specified) are 7.4 µM and 31.2 µM.
For the compound `CCC(C)[C@@H]1NC(=O)[C@@H]2[C@H](CCN2C(=O)[C@H](Cc2c[nH]c3ccccc23)N(C)C)Oc2ccc(cc2)/C=C\NC1=O` (stereo partly specified), the IC50 in the assay on Plasmodium falciparum [1] is 13.6 µM; with Plasmodium falciparum [2], 7.3 µM; in the assay with MRC5, over 64 µM.
For the compound `CCC(C)[C@@H]1NC(=O)[C@@H]2[C@H](CCN2C(=O)[C@H](Cc2c[nH]c3ccccc23)N(C)C)Oc2ccc(O)c(c2)/C=C\NC1=O` (stereo partly specified), the results for the IC50 in the assay with Plasmodium falciparum [1] and with MRC5 were 7.1 µM and over 64 µM, respectively.
The like results for `CCC(C)[C@@H]1NC(=O)[C@@H]2[C@H](CCN2C(=O)[C@H](C(C)CC)N(C)C)Oc2ccc(cc2)/C=C\NC1=O` (stereo partly specified) were, in that order, over 32 µM and over 64 µM.
